The source of these data is ChEMBL document CHEMBL1148344, “3-(2-aminoalkyl)-1-(2,6-difluorobenzyl)-5- (2-fluoro-3-methoxyphenyl)-6-methyl-uracils as orally bioavailable antagonists of the human gonadotropin releasing hormone receptor” (J Med Chem, 2004).

As usually defined, the Ki is the dissociation constant of the complex between target and ligand, obtained from inhibition or displacement. The low end stands for higher affinity, the high end for lower affinity. What is called Vd is a proportionality between amount in the body and measured concentration, not a real space. A lower Vd goes with little distribution into tissue. Usually clearance stands for the volume of plasma or blood freed of the substance per unit of time. Low values mean a low capacity for elimination, high ones a high capacity for elimination. Usually bioavailability stands for dose-corrected exposure relative to a reference, in per cent. High values mean much systemic uptake, low ones little systemic uptake. In general, half-life refers to the time needed for the level to fall by half in the phase considered. A high value points to slow decline. What is called IC50 is the point on the concentration scale where inhibition reaches its midpoint.

The target in data set [1] is T1, Gonadotropin-releasing hormone receptor (Homo sapiens, UniProt P30968).
T1 sequence (P30968 whole entry): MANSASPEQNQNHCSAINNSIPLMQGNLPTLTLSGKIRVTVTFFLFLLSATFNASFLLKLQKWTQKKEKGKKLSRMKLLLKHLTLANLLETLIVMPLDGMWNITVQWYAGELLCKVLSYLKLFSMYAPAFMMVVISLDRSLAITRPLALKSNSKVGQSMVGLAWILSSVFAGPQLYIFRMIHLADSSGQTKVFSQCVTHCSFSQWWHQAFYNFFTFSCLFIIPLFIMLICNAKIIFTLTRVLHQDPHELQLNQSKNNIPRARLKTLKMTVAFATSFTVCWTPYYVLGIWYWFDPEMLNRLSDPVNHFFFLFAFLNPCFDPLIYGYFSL
Put plainly: Binding affinity towards human gonadotropin releasing hormone receptor using des-Gly10[125I]Tyr5,D-Leu6,NMeLeu7,Pro9-NEt]GnRH as radioligand expressed in HEK293 cells. The format is cell-based. A digest of the protocol: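 Competitive displacement at cloned human GnRH receptor expressed in HEK293 cells, 96-well filtration format. Three to eight independent experiments.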

Data set [2] is described as follows: Volume of distribution in mouse. The format is ADME, organism-based. The settings on record: in vivo. A digest of the protocol: (§1)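 Mice dosed orally and intravenously at 10 mg/kg. Pharmacokinetic parameters derived from plasma exposure after each route.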
Data set [3] in a line: Clearance in mouse. The format is ADME, organism-based. The settings on record: in vivo. A digest of the protocol: as §1
Data set [4] is described as follows: Bioavailability in mouse. The format is ADME, organism-based. Particulars: in vivo. A digest of the protocol: as §1
Data set [5] is described as follows: Half life in mouse. The class given is ADME, organism-based. The settings on record: in vivo. A digest of the protocol:
as §1

The target of data set [6] is T2, Gonadotropin-releasing hormone receptor (Rattus norvegicus, UniProt P30969).
T2 sequence (P30969 whole entry): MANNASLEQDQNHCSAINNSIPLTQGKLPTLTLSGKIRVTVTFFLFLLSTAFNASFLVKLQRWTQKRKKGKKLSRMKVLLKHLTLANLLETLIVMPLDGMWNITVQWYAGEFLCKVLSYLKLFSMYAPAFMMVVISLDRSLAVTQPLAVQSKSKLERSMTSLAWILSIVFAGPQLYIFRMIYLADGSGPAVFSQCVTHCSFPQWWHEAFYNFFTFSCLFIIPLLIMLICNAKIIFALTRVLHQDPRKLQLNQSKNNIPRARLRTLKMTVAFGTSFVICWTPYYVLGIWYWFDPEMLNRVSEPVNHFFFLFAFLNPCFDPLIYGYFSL
The data set can be described thus: Tested for binding affinity towards rat gonadotropin releasing hormone receptor.

The nature of data set [7]: Inhibitory concentration of compound against GnRH stimulated calcium flux in transfected cells. The format is functional, cell-based. In a few lines:
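GnRH-stimulated Ca2+ flux measured in hGnRH receptor-transfected cells. Inhibition tested across a concentration series, with IC50 taken from the dose-response curve.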
A general note: A change in cytosolic calcium serves as a functional read-out for many receptors and channels.

The compound `COc1cccc(-c2c(C)n(Cc3c(F)cccc3F)c(=O)n(C[C@@H](N)C3CCCC3)c2=O)c1F` displayed a Ki in data set [1] of 94 nM. Same read-out and setting: next, `COc1cccc(-c2c(C)n(Cc3c(F)cccc3F)c(=O)n(C[C@H](NC(C)C)C3CCCC3)c2=O)c1F`: 12 nM; `COc1cccc(-c2c(C)n(Cc3c(F)cccc3F)c(=O)n(C[C@@H](C3CCCCC3)N(C)C)c2=O)c1F`: 4.1 nM. In data set [2], `CN[C@@H](Cc1ccccc1)Cn1c(=O)c(-c2cccc(OC)c2F)c(C)n(Cc2c(F)cccc2F)c1=O` gave a Vd of 6.9 L/kg. The compound further displayed a clearance in data set [3] of 97.2 mL/min/kg. Moreover, the bioavailability in data set [4] was found to be 42%. This compound also had a half-life in data set [5] of 48 min. The Ki turned out to be 8.1 nM in data set [1] and 11000 nM in data set [6]. The IC50 in data set [7] is 20 nM.

In data set [2], `COc1cccc(-c2c(C)n(Cc3c(F)cccc3F)c(=O)n(C[C@@H](N)Cc3ccccc3)c2=O)c1F` yielded a Vd of 4.9 L/kg. Further, in data set [3], the clearance came out at 65.6 mL/min/kg. This compound had a bioavailability in data set [4] of 11%. In data set [5], this compound showed a half-life of 54 min. Also, the affinity in data set [1], expressed as Ki, was 16 nM. Turning to `COc1cccc(-c2c(C)n(Cc3c(F)cccc3F)c(=O)n(CC(N)C3CCCCC3)c2=O)c1F` (single isomer, unassigned), the Ki in data set [1] turned out to be 46 nM. Same read-out and setting: next, `COc1cccc(-c2c(C)n(Cc3c(F)cccc3F)c(=O)n(C[C@@H](N)CC(C)C)c2=O)c1F`: 39 nM; `COc1cccc(-c2c(C)n(Cc3c(F)cccc3F)c(=O)n(C[C@@H](C3CCCC3)N(C)C)c2=O)c1F`: 0.6 nM; `COc1cccc(-c2c(C)n(Cc3c(F)cccc3F)c(=O)n(C[C@H](C)N)c2=O)c1F`: > 10000 nM.

As for `COc1cccc(-c2c(C)n(Cc3c(F)cccc3F)c(=O)n(C[C@H](N)CC(C)(C)C)c2=O)c1F`, in data set [1], the affinity, expressed as Ki, was 71 nM. The compound `COc1cccc(-c2c(C)n(Cc3c(F)cccc3F)c(=O)n(C[C@H](N)C3CCCCC3)c2=O)c1F` gave a Vd in data set [2] of 7.3 L/kg. The compound further had a clearance in data set [3] of 65.4 mL/min/kg. In data set [4], this compound came in with a bioavailability of 11%. Besides, the half-life in data set [5] is 78 min. This compound displayed a Ki in data set [1] of 6.5 nM. Also, the IC50 in data set [7] came out at 60 nM. In data set [1], `COc1cccc(-c2c(C)n(Cc3c(F)cccc3F)c(=O)n(C[C@H](N)C(C)C)c2=O)c1F` gave a Ki of 51 nM. On the same count and under the same terms, next, `COc1cccc(-c2c(C)n(Cc3c(F)cccc3F)c(=O)n(C[C@H](NC(C)C)C3CCCCC3)c2=O)c1F`: 23 nM; `COc1cccc(-c2c(C)n(Cc3c(F)cccc3F)c(=O)n(C[C@@H](C)N)c2=O)c1F`: 595 nM.

Compound `COc1cccc(-c2c(C)n(Cc3c(F)cccc3F)c(=O)n(C[C@H](N)CC(C)C)c2=O)c1F` showed a volume of distribution (Vd) in data set [2] of 3.9 L/kg. The same compound came in with a clearance in data set [3] of 65.7 mL/min/kg. In addition, the bioavailability in data set [4] amounted to 6%. Also, the half-life in data set [5] is 42 min. The compound further displayed a Ki in data set [1] of 6.4 nM. Compound `COc1cccc(-c2c(C)n(Cc3c(F)cccc3F)c(=O)n(C[C@@H](N)C(C)C)c2=O)c1F` registered a Ki in data set [1] of 973 nM. On the same count and under the same terms, next, `CN[C@H](CC(C)C)Cn1c(=O)c(-c2cccc(OC)c2F)c(C)n(Cc2c(F)cccc2F)c1=O`: 1.2 nM; `COc1cccc(-c2c(C)n(Cc3c(F)cccc3F)c(=O)n(C[C@@H](N)CCc3ccccc3)c2=O)c1F`: 965 nM; `COc1cccc(-c2c(C)n(Cc3c(F)cccc3F)c(=O)n(C[C@H](C3CCCC3)N(C)C)c2=O)c1F`: 2.4 nM. Still for that read-out and setting: next, `COc1cccc(-c2c(C)n(Cc3c(F)cccc3F)c(=O)n(C[C@H](N)C3CCCC3)c2=O)c1F`: 10 nM; `COc1cccc(-c2c(C)n(Cc3c(F)cccc3F)c(=O)n(C[C@H](N)Cc3ccccc3)c2=O)c1F`: 66 nM. `COc1cccc(-c2c(C)n(Cc3c(F)cccc3F)c(=O)n(C[C@H](C)NCc3ccccc3)c2=O)c1F` displayed a Vd in data set [2] of 7.9 L/kg. Further, in data set [3], the clearance is 81.3 mL/min/kg. This compound came in with a bioavailability in data set [4] of 3%. In data set [5], this compound showed a half-life of 66 min. Also, the Ki in data set [1] was found to be 51 nM.

In data set [1], `COc1cccc(-c2c(C)n(Cc3c(F)cccc3F)c(=O)n(C[C@H](Cc3ccccc3)N(C)C)c2=O)c1F` came in with a Ki of 7.9 nM. `COc1cccc(-c2c(C)n(Cc3c(F)cccc3F)c(=O)n(C[C@@H](CC(C)C)NC(C)C)c2=O)c1F` showed a Ki in data set [1] of 12 nM.
